Hits are enriched below; roughly 3.3% of the tested compounds scored in any of these assays.
TDP2 absorb: TDP2 (human) inhibition, absorbance primary screen | O95551 | recombinant TDP2, T5PNP hydrolysis, p-nitrophenol absorbance 415 nm | inhibition, % at 12.8 µM | 370,000 compounds, 0.34% hits | AID 720702;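 active = inhibition above the mean of all tested compounds plus 3 SD, set per campaign, cut at about 25% in these data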;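 also: 0% = DMSO with enzyme and 100% = buffer with substrate but no TDP2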
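Material: recombinant human TDP2; quantity: TDP2 enzyme at 120 nM final; medium: Tris-HCl pH 7.5 with MgCl2; compound: single concentration, 12.8 µM nominal, with 1% DMSO; incubation: 2 h enzyme incubation at 37 °C; signal: epi absorbance; measure: percent inhibition; benchmarks: high control without enzyme, low control DMSO plus TDP2; repeats: singlicate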
MBD2 DNA inh: MBD2-methylated oligo binding inhibition; inhibition, % at 4.4 µM; TR-FRET, MBD2 binding to methylated oligonucleotide; Q9UBB5; 370,000 compounds, 0.31% hits; in the data active = inhibition above about 13%
UHRF1 binding: UHRF1 methyl-DNA binding inhibition | UHRF1 binding to methylated oligo, TR-FRET | AID 687016 | 370,000 compounds, 0.75% hits | inhibition, % at 4.4 µM; in the data active = inhibition above about 21%;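 also: UHRF1 SRA domain binding a hemimethylated CpG hairpin DNA probe; 0% = median of test compound wells and 100% = reference inhibitor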
PRMT1 FP inh: inhibitors of human PRMT1. 370,000 compounds, 1.3% hits. recombinant PRMT1, activity-based probe fluorescence polarization. inhibition, % at 2.79 µM;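 active = inhibition above about 21% made by adding two undisclosed values, limit read from the data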
SIAE primary: blocks human sialic acid acetylesterase; SIAE FP-Rh probe binding, fluorescence polarization; inhibition, % at 9.66 µM; 370,000 compounds, 0.69% hits;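 active = inhibition above a cutoff: mean of compounds within the control limits plus 3 SD of those, cut at about 17% in these data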;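 also: 0% = plate median of compound wells and 100% = probe without SIAE protein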
Target sequence (Q9HAT2 whole entry, looked up): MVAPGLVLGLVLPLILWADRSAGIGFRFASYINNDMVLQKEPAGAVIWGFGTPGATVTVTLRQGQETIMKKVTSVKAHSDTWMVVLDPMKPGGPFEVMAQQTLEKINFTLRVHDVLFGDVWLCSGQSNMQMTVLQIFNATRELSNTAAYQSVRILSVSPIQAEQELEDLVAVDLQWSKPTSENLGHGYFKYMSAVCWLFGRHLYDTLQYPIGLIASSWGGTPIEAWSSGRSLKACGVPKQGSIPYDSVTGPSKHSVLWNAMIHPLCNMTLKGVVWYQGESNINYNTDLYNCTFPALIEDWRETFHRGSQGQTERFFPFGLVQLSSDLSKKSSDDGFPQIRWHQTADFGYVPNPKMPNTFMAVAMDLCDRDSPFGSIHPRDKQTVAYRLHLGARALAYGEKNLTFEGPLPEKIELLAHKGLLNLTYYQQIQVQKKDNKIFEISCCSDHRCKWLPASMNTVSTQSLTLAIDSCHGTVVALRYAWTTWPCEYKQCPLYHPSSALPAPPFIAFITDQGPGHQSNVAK
LEDGF integ inh: blocks HIV-1 LEDGF/p75-dependent DNA integration. TR-FRET IN-LEDGF/p75 DNA integration, Eu/Cy5. 370,000 compounds, 0.64% hits. AID 743269. inhibition, % at 3.7 µM;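 active = inhibition above the screen-wide mean plus 3 SD, cut at about 13% in these data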;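 also: signal is the Cy5 over europium emission ratio at 671 and 618 nm; 0% = plate median of compound wells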
IN multimer act: HIV-1 integrase multimerization activation, counter-screen | shares compounds with LEDGF integ inh | TR-FRET HIV-1 integrase multimerization, biochemical | activation, % at 7.7 µM | 2,000 compounds, 17% hits; in the data active = activation above about 8.9%
TRFRET interf: counter-screen for LEDGF/p75 integration inhibitors: TR-FRET optical interference; shares compounds with LEDGF integ inh; TR-FRET optical interference counterscreen, HIV-1 IN multimerization; inhibition, % at 7.7 µM; 2,000 tested, under 10 active;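 active = inhibition above the mean over all tested compounds plus 3 SD, which no compound reached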;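 also: 0% = integrase with antibodies and DMSO and 100% = antibodies without integrase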
LEDGF integ conf: LEDGF/p75-dependent HIV-1 integration inhibition, confirmation. TR-FRET LEDGF/p75-dependent HIV-1 integration, biochemical. AID 1053136. shares compounds with LEDGF integ inh. 2,000 compounds, 36% hits. inhibition, % at 3.7 µM; in the data active = inhibition above about 14%
Numbers without * were called inactive; . = not tested or not shown; ! = not confirmed by another sample.

SMILES | TDP2 absorb | MBD2 DNA inh | UHRF1 binding | PRMT1 FP inh | SIAE primary | LEDGF integ inh | IN multimer act | TRFRET interf | LEDGF integ conf
Clc1cccc(CNCCc2ccc3c(c2)OCO3)c1 | 11 | 2 | 0 | 1 | 5 | 15* | 0 | 0 | -2
Cc1cc(/C=C2\C(=O)NC(=O)N(c3cccc(F)c3)C2=O)c(C)n1-c1cc(C(=O)O)cc(C(=O)O)c1 | 0 | 6 | 33* | 15 | -8 | 39* | 5 | -27 | 24*
CCN(CC)c1ccc(N=Cc2c(O)[nH]c(=O)[nH]c2=O)cc1 | 8 | -5 | 11 | 31* | 10 | 26* | 12* | -44 | 3
CCc1ccc(N2C(=O)NC(=O)/C(=C/c3cccn3CCOc3ccc(C)cc3)C2=O)cc1 | 3 | 2 | 0 | 3 | -5 | -2 | . | . | .
CCCCn1c(O)c(C=NCc2ccc3c(c2)OCO3)c(=O)[nH]c1=O | -11 | -3 | 0 | 3 | -5 | -2 | . | . | .
CCc1ccc(N2C(=O)NC(=O)/C(=C/c3cccn3CCOc3ccc(C(C)CC)cc3)C2=O)cc1 (stereo unspecified) | 6 | -5 | -1 | -3 | -6 | 2 | . | . | .
CCOP(=O)(CCP(=O)(OCC)OCC)OCC.C[CH2][Sn]([Cl])([Cl])[CH2]C | -6 | 6 | 3 | 7 | -4 | -2 | . | . | .
O=C(NCCN1CCC2(CC1)C(=O)NCN2c1ccccc1)C(c1ccccc1)c1ccccc1 | 6 | 1 | -1 | -2 | 4 | 2 | . | . | .
CCCCn1nnnc1C(CCSC)N1CCC(n2c(=O)[nH]c3ccccc32)CC1 (stereo unspecified) | -3 | -2 | 1 | 1 | 0 | -4 | . | . | .
CN1CCC(O)(c2ccccc2)C2CCCC21 (stereo unspecified) | 9 | 0 | 8 | 0 | 5 | 37* | -3 | 14 | 2
O=C(NC1CCCCC1)N1Cc2cc(N3CCOCC3)ccc2-n2nncc2C1 | -7 | 1 | 6 | 6 | -2 | 2 | . | . | .
c1ccc2c(c1)[IH]c1ccccc1-2 | -1 | 11 | -23 | 1 | -5 | -3 | . | . | .
COc1ccc(CN2C(=O)NC(=O)/C(=C\c3ccco3)C2=O)cc1 | -3 | 3 | 13 | 16 | -5 | 14* | 6 | -21 | 18*
O=[N+]([O-])c1cc(S(=O)(=O)c2ccc(O)c([N+](=O)[O-])c2)ccc1O | -17 | 3 | 42* | 13 | 2 | 17* | 28* | -141 | 27*
CCOc1ccccc1-n1c(O)c(C=Nc2ccc(N(CC)CC)cc2)c(=O)[nH]c1=O | 5 | -6 | -1 | 17 | 11 | 14* | 2 | -11 | -6
CN1C(=O)CCS(=O)(=O)C1c1ccc(Cl)cc1 (stereo unspecified) | -1 | -4 | 2 | -2 | 5 | 2 | . | . | .
O=C(CN1C(=O)CN=C(c2ccccc2)c2cc(Cl)ccc21)NC1CCCCC1 | -8 | -1 | 3 | 3 | 0 | -4 | . | . | .
CCn1cc(C=C2C(=O)N(C)C(=O)N(C)C2=O)c2ccccc21 | 0 | 2 | -2 | 7 | -7 | 2 | . | . | .
Cc1cc(/C=C2\C(=O)NC(=O)N(c3ccc(Br)cc3)C2=O)c(C)n1-c1cc(C(=O)O)cc(C(=O)O)c1 | 13 | 11 | 44* | 16 | -1 | 44* | 3 | -16 | 31*
COc1ccc2c3c([nH]c2c1)C(C)=NCC3 | -2 | 0 | -2 | 2 | 1 | -1 | . | . | .
O=c1[nH]c(=O)n(Cc2ccco2)c(O)c1/C=N/N1CCCCC1 | 1 | -4 | 6 | 5 | 4 | 23* | -2 | 7 | 9
CN(C)[C@@H]1C(=O)C(C(N)=O)=C(O)[C@@]2(O)C(=O)C3=C(O)c4c(O)ccc(Cl)c4[C@@](C)(O)[C@H]3C[C@@H]12 | -5 | -5 | 2 | 24* | 9 | 14* | 6 | -29 | 5
Cc1ccc2nc(-c3ccc(CN4CCC(n5nnc6ccccc65)CC4)cc3)c(-c3ccccc3)nc2c1 | -4 | 2 | -4 | -3 | -8 | 5 | . | . | .
CCOc1ccc(C2C(C#N)=C(N)Oc3c2c(=O)oc2ccccc32)cc1 (stereo unspecified) | 7 | 0 | 1 | 1 | -4 | 2 | . | . | .
CC(C)c1ccc(N2C(=O)NC(=O)/C(=C\C=C\c3ccco3)C2=O)cc1 | 8 | 3 | 24* | 18 | -29 | 23* | 2 | -6 | 31*
SMILES | TDP2 absorb | MBD2 DNA inh | UHRF1 binding | PRMT1 FP inh | SIAE primary | LEDGF integ inh | IN multimer act | TRFRET interf | LEDGF integ conf
COc1ccc(CN2Cc3cc(-c4ccc(OC)cc4)ccc3-n3nncc3C2)cc1 | -3 | 3 | 1 | -1 | -6 | 17* | 1 | -4 | -3
CN1C(=O)/C(=C/c2cccn2-c2ccc3ccccc3c2)C(=O)NC1=S | 7 | -2 | 0 | 44* | 11 | 18* | 6 | -29 | 30*
CC(C)(C)OC(=O)NCCCCC(N)[P+](=O)O (stereo unspecified) | 7 | -3 | 0 | 6 | 0 | -3 | . | . | .
C=CCN1CC[C@]23c4c5ccc(O)c4O[C@H]2C(=O)CC[C@@]3(O)[C@H]1C5 | 1 | -6 | 0 | 0 | 0 | 0 | . | . | .
COC(=O)C1C2c3ccccc3C(c3ccccc32)C1(C)C(=O)OC (stereo unspecified) | -12 | -1 | 2 | 4 | -2 | -3 | . | . | .
N#CC1c2ccccc2-n2nncc2CN1C(=O)c1ccc([N+](=O)[O-])o1 (stereo unspecified) | 6 | -4 | 0 | 2 | -11 | 3 | . | . | .
O=C1NC(=O)N(Cc2ccccc2)C(=O)/C1=C/C=C/c1ccco1 | 9 | -2 | 8 | 23* | -9 | 29* | 0 | 1 | 30*
CN1C[C@H](CO)C=C2c3cccc4[nH]cc(c34)C[C@H]21 | 13 | -5 | -5 | 23* | 14 | 16* | 1 | -4 | 3
COc1cc(O)c2c(c1)/C=C/C[C@H](O)[C@H](O)[C@@H](O)/C=C/C[C@H](C)OC2=O | 7 | 4 | 1 | 2 | 8 | 1 | . | . | .
COC(=O)C1=C(c2ccc(-c3ccccc3)c(F)c2)C[C@@H]2CC[C@H]1N2C(=O)NCCOc1ccc(OC)cc1 | -22 | -7 | 7 | 0 | -13 | 15* | -2 | 8 | -6
NCCc1cc(O)c(O)cc1O | 8 | 25* | 58* | 43*! | 91* | 56* | 64* | -324 | 75*
CCOc1cccc(N2C(=O)/C(=C/c3ccco3)C(=O)NC2=S)c1 | -5 | 12 | 50* | 20 | -6 | 22* | 9.8* | -49 | 76*

Compound activity as filed in PubChem BioAssay.
